14 molecules from ChEMBL document CHEMBL1667815, “Pharmacophore models based studies on the affinity and selectivity toward 5-HT1A with reference to α1-adrenergic receptors among arylpiperazine derivatives of phenytoin” (Bioorg Med Chem, 2011) can be followed below.

In assay [1] the target is T1, 5-hydroxytryptamine receptor 1A (Rattus norvegicus) (UniProt P19327).
T1 sequence (whole entry): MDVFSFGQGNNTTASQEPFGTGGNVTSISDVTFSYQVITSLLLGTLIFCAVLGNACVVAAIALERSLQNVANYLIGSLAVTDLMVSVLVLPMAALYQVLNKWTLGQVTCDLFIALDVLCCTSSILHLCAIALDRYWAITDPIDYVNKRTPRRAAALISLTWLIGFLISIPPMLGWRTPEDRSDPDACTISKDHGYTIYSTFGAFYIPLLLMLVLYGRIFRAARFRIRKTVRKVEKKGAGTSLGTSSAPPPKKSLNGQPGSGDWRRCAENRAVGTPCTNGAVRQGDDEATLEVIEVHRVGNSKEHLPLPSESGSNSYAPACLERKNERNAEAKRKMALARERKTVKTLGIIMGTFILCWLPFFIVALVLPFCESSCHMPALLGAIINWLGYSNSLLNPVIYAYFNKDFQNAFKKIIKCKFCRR
Description: Displacement of [3H]-8-OH-DPAT from 5-HT1A receptor in rat hippocampal membranes by liquid scintillation counting. In kind it is cell membranes. The following applies: Hippocampus, Membrane. Summed up: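 Native 5-HT1A sites in rat hippocampal membranes, labelled with [3H]-8-OH-DPAT (170.2 Ci/mmol). Each compound was tested at two concentrations (0.1 and 1), each in triplicate. Bound radioactivity was counted by liquid scintillation. Ks values were estimated from three independent binding experiments and reproduced within 20%.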

Assay [2] deals with T2, Adrenergic receptor alpha-1 (Rattus norvegicus, UniProt P15823+P23944+P43140).
T2 sequence (P15823 whole entry): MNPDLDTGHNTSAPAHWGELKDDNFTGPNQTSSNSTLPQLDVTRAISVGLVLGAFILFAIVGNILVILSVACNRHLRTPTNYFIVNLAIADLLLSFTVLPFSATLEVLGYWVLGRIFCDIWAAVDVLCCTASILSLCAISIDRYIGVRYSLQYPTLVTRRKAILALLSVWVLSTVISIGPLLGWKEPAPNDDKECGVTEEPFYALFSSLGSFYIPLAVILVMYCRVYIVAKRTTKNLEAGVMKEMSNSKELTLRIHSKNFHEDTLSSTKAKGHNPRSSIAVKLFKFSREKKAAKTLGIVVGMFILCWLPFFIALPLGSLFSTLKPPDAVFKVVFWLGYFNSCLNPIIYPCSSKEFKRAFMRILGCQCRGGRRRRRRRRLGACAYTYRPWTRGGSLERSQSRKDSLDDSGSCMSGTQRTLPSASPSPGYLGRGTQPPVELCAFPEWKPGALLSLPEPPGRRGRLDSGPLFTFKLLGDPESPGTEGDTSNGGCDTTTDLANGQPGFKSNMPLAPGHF
T2 sequence (P23944 whole entry): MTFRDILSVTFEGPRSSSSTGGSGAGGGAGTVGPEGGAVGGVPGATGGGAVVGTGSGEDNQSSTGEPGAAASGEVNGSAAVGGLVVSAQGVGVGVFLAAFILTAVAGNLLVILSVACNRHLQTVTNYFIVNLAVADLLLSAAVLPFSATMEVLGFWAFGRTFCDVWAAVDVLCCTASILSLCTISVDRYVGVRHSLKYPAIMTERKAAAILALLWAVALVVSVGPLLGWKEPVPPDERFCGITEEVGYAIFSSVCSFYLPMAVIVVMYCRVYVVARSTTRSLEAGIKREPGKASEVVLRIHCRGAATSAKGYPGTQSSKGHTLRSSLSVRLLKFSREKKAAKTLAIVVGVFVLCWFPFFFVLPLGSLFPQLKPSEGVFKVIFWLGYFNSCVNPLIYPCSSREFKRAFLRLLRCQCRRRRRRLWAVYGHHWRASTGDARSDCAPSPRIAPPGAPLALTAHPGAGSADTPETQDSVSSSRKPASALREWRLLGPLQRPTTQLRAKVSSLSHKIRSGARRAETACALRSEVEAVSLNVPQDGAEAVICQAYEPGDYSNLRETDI
T2 sequence (P43140 whole entry): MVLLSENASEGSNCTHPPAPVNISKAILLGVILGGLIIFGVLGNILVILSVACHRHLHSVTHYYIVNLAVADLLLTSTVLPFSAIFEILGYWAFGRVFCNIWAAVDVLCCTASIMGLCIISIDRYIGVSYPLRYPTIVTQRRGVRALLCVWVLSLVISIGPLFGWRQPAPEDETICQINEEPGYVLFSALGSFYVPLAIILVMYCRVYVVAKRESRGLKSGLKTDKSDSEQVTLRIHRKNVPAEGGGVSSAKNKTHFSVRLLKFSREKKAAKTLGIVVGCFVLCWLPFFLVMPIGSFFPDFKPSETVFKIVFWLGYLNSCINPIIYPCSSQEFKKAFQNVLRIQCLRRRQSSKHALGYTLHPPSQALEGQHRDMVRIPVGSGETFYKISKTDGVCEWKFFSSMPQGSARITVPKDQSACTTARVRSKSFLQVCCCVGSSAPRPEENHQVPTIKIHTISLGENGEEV
Briefly: Displacement of [3H]-prazosin from alpha1-adrenergic receptor in rat cerebral cortex membranes after 30 mins by scintillation counting. The format is cell membranes, Membrane. In general terms: Loss of bound radioactivity is the signal in a displacement assay; it reports binding, not function.

Another assay is filed under the species Rattus norvegicus. Description: Selectivity ratio of Ki for alpha1-adrenergic receptor in rat cerebral cortex membranes to Ki for 5-HT1A receptor in rat hippocampal membranes. In kind it is cell membranes. The note with it: Membrane.
Assay [3] has as its target Adrenergic receptor alpha-1 (Rattus norvegicus) (UniProt P15823+P23944+P43140). The following applies: Wistar, Thoracic aorta.

`COc1ccccc1N1CCN(CC(O)CN2C(=O)N(CC(=O)O)C(=O)C2(c2ccccc2)c2ccccc2)CC1.Cl` (racemic) had a Ks in assay [1] of 575 nM. Besides, the Ki in assay [2] was 4.8 µM. Further, the Ratio in the assay listed under Rattus norvegicus is 8.35. In turn, `CCN1C(=O)N(CC(O)CN2CCN(c3ccccc3)CC2)C(c2ccccc2)(c2ccccc2)C1=O` (racemic) registered a Ks in assay [1] of 610 nM. In turn, `CCOC(=O)C(C)N1C(=O)N(CC(O)CN2CCN(c3ccccc3OC)CC2)C(c2ccccc2)(c2ccccc2)C1=O` (racemic) yielded a Ks in assay [1] of 30 nM. Besides, the Ratio in the assay listed under Rattus norvegicus was 4.52. For the molecule `CCOC(=O)CN1C(=O)N(CC(O)CN2CCN(c3ccccc3OC)CC2)C(c2ccccc2)(c2ccccc2)C1=O` (racemic), in assay [1], the Ks was determined as 88 nM.

In assay [1], `CCOc1ccccc1N1CCN(CC(CN2C(=O)N(C)C(=O)C2(c2ccccc2)c2ccccc2)OC(C)=O)CC1` (racemic) gave a Ks of 38 nM.

`CCOc1ccccc1N1CCN(CC(O)CN2C(=O)N(C(C)C(=O)OC)C(=O)C2(c2ccccc2)c2ccccc2)CC1` (racemic) showed a Ks in assay [1] of 28 nM.

Molecule `CCOc1ccccc1N1CCN(CC(O)CN2C(=O)N(C)C(=O)C2(c2ccccc2)c2ccccc2)CC1` (racemic) had a Ks in assay [1] of 7 nM. For the same molecule, in the assay listed under Rattus norvegicus, the Ratio is 17.4.

In assay [1], `CCOc1ccccc1N1CCN(CC(O)CN2C(=O)N(CC(=O)OC)C(=O)C2(c2ccccc2)c2ccccc2)CC1` (racemic) came in with a Ks of 37 nM. In turn, `CCOc1ccccc1N1CCN(CC(O)CN2C(=O)NC(=O)C2(c2ccccc2)c2ccccc2)CC1` (racemic) returned a Ks in assay [1] of 83 nM. The pKb in assay [3] is 7.44.

In the case of `COC(=O)C(C)N1C(=O)N(CC(O)CN2CCN(c3ccccc3OC)CC2)C(c2ccccc2)(c2ccccc2)C1=O` (racemic), the Ks in assay [1] is 104 nM. The Ratio in the assay filed under Rattus norvegicus worked out at 1.

In the case of `COC(=O)CN1C(=O)N(CC(O)CN2CCN(c3ccccc3OC)CC2)C(c2ccccc2)(c2ccccc2)C1=O` (racemic), the Ks in assay [1] stood at 86 nM. Moreover, the Ratio in the assay filed under Rattus norvegicus was found to be 2.29. Molecule `COc1ccccc1N1CCN(CC(O)CN2C(=O)N(C)C(=O)C2(c2ccccc2)c2ccccc2)CC1` (racemic) showed a Ks in assay [1] of 22 nM.

In assay [1], `COc1ccccc1N1CCN(CC(O)CN2C(=O)NC(=O)C2(c2ccccc2)c2ccccc2)CC1` (racemic) returned a Ks of 95 nM. As to `O=C1NC(=O)C(c2ccccc2)(c2ccccc2)N1CC(O)CN1CCN(c2ccccc2)CC1` (racemic), the Ks in assay [1] stood at 573 nM.

For orientation: Ki means a dissociation constant, usually derived from enzyme kinetics or from competition with a known ligand. The term pKb denotes the negative decadic logarithm of the Kb, by convention in mol/L. Higher therefore signals a small Kb.
